Test results as given in article PMC3481835 (Clinical pharmacology and therapeutics, 2011).
Like-named read-outs stand apart in the source and are kept apart here.

Tests used:
CYP2B6 [1] = target: T1, CYP2B6 (Homo sapiens, UniProt P20813); assay: 6β-hydroxylation by recombinantly-expressed CYP2B6; conditions: recombinantly-expressed enzyme
T1 sequence (P20813 1-491): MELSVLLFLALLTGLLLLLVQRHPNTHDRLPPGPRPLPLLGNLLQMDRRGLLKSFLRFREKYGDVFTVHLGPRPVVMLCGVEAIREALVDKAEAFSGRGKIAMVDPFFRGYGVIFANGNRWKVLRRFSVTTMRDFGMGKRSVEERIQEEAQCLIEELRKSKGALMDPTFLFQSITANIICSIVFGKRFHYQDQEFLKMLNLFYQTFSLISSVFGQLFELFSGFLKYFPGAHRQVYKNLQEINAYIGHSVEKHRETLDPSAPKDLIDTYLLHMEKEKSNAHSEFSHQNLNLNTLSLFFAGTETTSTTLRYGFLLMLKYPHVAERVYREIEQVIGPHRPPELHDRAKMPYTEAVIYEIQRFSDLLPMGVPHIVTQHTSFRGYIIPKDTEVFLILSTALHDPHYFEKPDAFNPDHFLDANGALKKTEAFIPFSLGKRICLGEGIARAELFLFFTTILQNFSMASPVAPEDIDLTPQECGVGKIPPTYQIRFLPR

CYP3A4 [2] = conditions: cited from earlier work; for decrease in urinary 6β-hydroxycortisol to cortisol-ratio: range printed for the three inhibitors
CYP3A4 [3] = conditions: cited from earlier work; for predicted decrease in CYP3A4 mediated clearance: predicted from I/Ki
Fraction unbound = type: in vitro ADME; conditions: human, pooled human liver microsomes
In short: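 Pooled microsomes from three CYP3A5*3/*3 donors (equal protein each), 0.5 mg/mL, spiked with test compound at 5, 50 or 1000 nM, duplicates. Each sample split: one aliquot ultracentrifuged at 445,760 g, 140 min, 37 °C; the other held at 37 °C for the same time. Upper clear layer and uncentrifuged sample taken into ACN with deuterated internal standard; HPLC (C8, ammonium acetate/ACN gradient) with LC-MS.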

CYP3A4 [4] = target: T2, CYP3A4 (Homo sapiens, UniProt P08684); assay: Formation clearance; type: in vivo; conditions: 50 mg itraconazole
T2 sequence (P08684 whole entry): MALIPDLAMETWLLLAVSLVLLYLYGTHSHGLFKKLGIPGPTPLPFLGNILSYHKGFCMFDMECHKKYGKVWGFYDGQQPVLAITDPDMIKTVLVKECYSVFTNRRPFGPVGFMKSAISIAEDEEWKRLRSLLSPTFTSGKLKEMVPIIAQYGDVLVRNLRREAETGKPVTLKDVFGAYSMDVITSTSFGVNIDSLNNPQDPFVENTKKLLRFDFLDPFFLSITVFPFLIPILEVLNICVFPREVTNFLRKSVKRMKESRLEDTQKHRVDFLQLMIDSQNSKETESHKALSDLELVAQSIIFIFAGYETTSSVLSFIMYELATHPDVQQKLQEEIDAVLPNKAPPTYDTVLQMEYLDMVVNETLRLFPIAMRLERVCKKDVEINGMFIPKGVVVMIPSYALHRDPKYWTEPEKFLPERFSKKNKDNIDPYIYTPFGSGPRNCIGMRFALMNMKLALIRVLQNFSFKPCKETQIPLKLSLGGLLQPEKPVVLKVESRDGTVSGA

[5] = Renal clearance of cortisol; type: in vivo, human
CYP3A4 [6] = type: in vivo, human
[7] = Plasma concentrations of cortisol and cortisone after itraconazole; type: in vivo, human; conditions: single doses 50, 200 and 400 mg po
CYP3A4 [8] = conditions: during treatment; cited from earlier work
CYP3A4 [9] = target: T2, CYP3A4; assay: in vitro; conditions: pH 7.4
CYP3A4 [10] = target: T2, CYP3A4; assay: in vitro; conditions: pH 7.4; remark: listed apart in the source
CYP3A4 [11] = target: T2, CYP3A4; conditions: recombinant enzyme, pH 7.4
CYP2B6 [12] = target: T1, CYP2B6; conditions: recombinant enzyme

Which “6β-hydroxylation detected with CYP2B6” value (CYP2B6 [1]) does the source give for `C[C@]12CCC(=O)C=C1CC[C@@H]1[C@@H]2C(=O)C[C@@]2(C)[C@H]1CC[C@]2(O)C(=O)CO` [cortisone] here?
The value was “not”.

For `CC(C)CN(C[C@@H](O)[C@H](Cc1ccccc1)NC(=O)O[C@H]1CCOC1)S(=O)(=O)c1ccc(N)cc1` [amprenavir], which “effect on urinary 6β-hydroxycortisol to cortisol ratio” value (CYP3A4 [2]) is on record?
The value was “no significant inhibitory effect”.

Which “in vivo fm attributed to CYP3A4, midazolam metabolism” value (CYP3A4 [3]; ref not given) does the source give for `Cc1ncc2n1-c1ccc(Cl)cc1C(c1ccccc1F)=NC2` [midazolam] here?
Its value is 84%.

Which “decrease in urinary 6β-hydroxycortisol to cortisol-ratio” value (CYP3A4 [2]) does the source give for `CC[C@H]1OC(=O)[C@H](C)[C@@H](O[C@H]2C[C@@](C)(OC)[C@@H](O)[C@H](C)O2)[C@H](C)[C@@H](O[C@@H]2O[C@H](C)C[C@H](N(C)C)[C@H]2O)[C@](C)(OC)C[C@@H](C)C(=O)[C@H](C)[C@@H](O)[C@]1(C)O` [clarithromycin] here?
Its value is 15-65%.

For `C#C[C@]1(O)CC[C@H]2[C@@H]3CCC4=Cc5oncc5C[C@]4(C)[C@H]3CC[C@@]21C` [danazol], which “decrease in urinary 6β-hydroxycortisol to cortisol-ratio” value (CYP3A4 [2]) is on record?
Its value is 15-65%.

Which fraction unbound at 140 min (Fraction unbound) does the source give for `CCC(C)n1ncn(-c2ccc(N3CCN(c4ccc(OCC5COC(Cn6cncn6)(c6ccc(Cl)cc6Cl)O5)cc4)CC3)cc2)c1=O` (stereo not shown) [itraconazole] here?
Its fraction unbound at 140 min is 0.046 ± 0.01.

What about the “decrease in the CLf processes” value (CYP3A4 [4]) of the same compound?
The value was “No significant decrease”.

And the “effect on renal clearance of cortisol” value ([5]; escalating itraconazole doses)?
Its value is “unchanged”.

And the “predicted decrease in oral midazolam clearance” value (CYP3A4 [6]; 50 mg ITZ)?
The value was 30%.

And the “predicted decrease in hepatic midazolam clearance” value (CYP3A4 [6]; 50 mg ITZ, from circulating ITZ and metabolites and in vitro IC50)?
The value was 21%.

What about the “predicted decrease in oral midazolam clearance” value (CYP3A4 [6]; 200 mg ITZ) of the same compound?
The value was 77%.

What about the “effect on the plasma concentrations of cortisol or cortisone” value [7] of the same compound?
The value was “no effect”.

And the “decrease in 4β-hydroxycholesterol concentrations” value (CYP3A4 [8])?
Its value is 21-29%.

And the “decrease in total cholesterol” value (CYP3A4 [8])?
Its value is 10%.

And the Emax at 15 min (CYP3A4 [9])?
The Emax at 15 min was 78 to 85%.

What about the Emax at 15 min (CYP3A4 [10]) of the same compound?
The Emax at 15 min was 78 to 85%.

And the “decrease in MDZ CL/F” value (CYP3A4 [3]; 50 mg itraconazole)?
Its value is 50%.

And the “predicted decrease in CYP3A4 mediated clearance” value (CYP3A4 [3]; 24-48 hours after 400 mg)?
The value was 50-70%.

What about the “decrease in MDZ CL/F” value (CYP3A4 [3]; 200 and 400 mg itraconazole) of the same compound?
The value was 80%.

What about the “expected persistence of CYP3A4 inhibition” value (CYP3A4 [3]; after 400 mg, return to baseline at 72 hours) of the same compound?
The value was 48 h.

What about the “RKi (IC50,in vitro/IC50,in vivo), itraconazole-oral MDZ interaction” value (CYP3A4 [3]) of the same compound?
Its value is 14.5.

And the “predicted decrease in CYP3A4 mediated clearance” value (CYP3A4 [3]; first 24 hours after 400 mg)?
The value was 70-90%.

For `C[C@]12CCC(=O)C=C1CC[C@@H]1[C@@H]2[C@@H](O)C[C@@]2(C)[C@H]1CC[C@]2(O)C(=O)CO` [cortisol], which CL renal ([5]; both, human, urine and plasma) is on record?
Its CL renal is 0.283 mL/min.

And the “intrinsic clearance (CLint), 6β-hydroxylation by CYP3A4” value (CYP3A4 [11])?
Its value is 0.18 mL/min/nmol CYP3A4.

What about the “v, 6β-hydroxylation by CYP2B6” value (CYP2B6 [12]; human, 25 µM, pH 7.4) of the same compound?
Its value is 0.11 pmol/min/pmol.

What about the “CYP3A4 mediated CLint relative to CYP2B6 mediated CLint” value (CYP2B6 [12]; human, pH 7.4) of the same compound?
Its value is 40 fold.

And the “apparent CYP2B6 mediated intrinsic clearance” value (CYP2B6 [12]; human, pH 7.4)?
The value was 0.0045 mL/min/nmol P450.

And the “6β-hydroxylation detected with CYP2B6” value (CYP2B6 [12])?
Its value is “observed”.
